Data on 34 molecules can be found in ChEMBL document CHEMBL3124864, “Development of antimycobacterial tetrahydrothieno[2,3-c]pyridine-3-carboxamides and hexahydrocycloocta[b]thiophene-3-carboxamides: Molecular modification from known antimycobacterial lead” (Eur J Med Chem, 2014).

In brackets after ≈: the same amount, converted by molar mass.

The test system of data set [1] is Mycobacterium tuberculosis. Kind of data set: Antitubercular activity against Mycobacterium tuberculosis H37Rv ATCC 27294 after 28 days by two-fold serial dilution method in presence of efflux pump inhibitor verapamil. The format is functional. Particulars: H37Rv ATCC 27294, 672 h.
Data set [2] in a line: Cytotoxicity against mouse RAW264.7 cells assessed as growth inhibition at 50 uM after 72 hrs by MTT assay. The format is cell-based. The conditions noted are these: read-out: GI. Put shortly: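 RAW 264.7 cells were exposed to compound for 72 h. Viability was read as cellular conversion of MTT to formazan using a non-radioactive cell proliferation kit. Results were expressed as percentage growth inhibition.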
Background: Formazan colour is commonly taken as a measure of viable cells.

Data set [3] concerns Mycobacterium tuberculosis. Kind of data set: Antitubercular activity against Mycobacterium tuberculosis H37Rv ATCC 27294 after 28 days by two-fold serial dilution method. The format is functional. The conditions noted are these: H37Rv ATCC 27294, 672 h. Put shortly: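 Agar dilution on Middlebrook 7H11 with OADC, compound incorporated as two-fold serial dilutions. Inoculum from fresh 7H11/OADC slants, adjusted to 1 mg/mL wet weight in 0.05% Tween 80 saline and diluted 10^-2 to about 10⁷ cfu/mL, then spotted onto the drug-containing agar. Growth read after 28 days. MIC taken as the lowest concentration giving complete inhibition.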

Data set [4] in a line: Selectivity index of cytotoxicity against mouse RAW264.7 cells to antitubercular activity against Mycobacterium tuberculosis H37Rv ATCC 27294. Format: toxicity, cell-based. Particulars: read-out: Selectivity Index.

As a reminder, the MIC is the smallest concentration in the dilution series that meets the test's criterion for growth inhibition. `CN1CCc2c(sc(NC(=O)C3CC3)c2C(N)=O)C1`: the MIC in data set [1] worked out at 2.78 µM; in data set [3] it was 5.57 µM (≈ 1.56 µg/mL). Moreover, the inhibition at 72 h, 50 µM in data set [2] is 22.2%.

In the case of `NC(=O)c1c(NC(=O)c2ccc(Oc3ccccc3)cc2)sc2c1CCCCCC2`, the MIC in data set [1] is 1.23 µM; in data set [3], 3.7 µM (≈ 1.56 µg/mL). In addition, the inhibition at 72 h, 50 µM in data set [2] was 22.2%. Moreover, the selectivity ratio in data set [4] is more than 10.

On to `Cc1ccc(C(=O)Nc2sc3c(c2C(N)=O)CCCCCC3)cc1`, for which the MIC amounted to 2.27 µM in data set [1] and 4.54 µM (≈ 1.55 µg/mL) in data set [3]. The inhibition at 72 h, 50 µM in data set [2] worked out at 20.5%.

The molecule `CC(=O)Nc1sc2c(c1C(N)=O)CCN(C(C)=O)C2` had an MIC in data set [3] of 88.6 µM (≈ 24.9 µg/mL).

On to `CN1CCc2c(sc(NC(=O)C3CCCC3)c2C(N)=O)C1`, for which the MIC in data set [1] was 5.06 µM; in data set [3], 5.06 µM (≈ 1.56 µg/mL). The inhibition at 72 h, 50 µM in data set [2] is 18.2%.

`CC(=O)N1CCc2c(sc(NC(=O)c3ccccc3)c2C(N)=O)C1` gave an MIC in data set [3] of 72.7 µM (≈ 24.9 µg/mL).

`Cc1ccc(C(=O)Nc2sc3c(c2C(N)=O)CCN(C)C3)cc1`: the MIC in data set [3] worked out at 37.9 µM (≈ 12.5 µg/mL).

For `NC(=O)c1c(NC(=O)c2cccc([N+](=O)[O-])c2)sc2c1CCCCCC2`, the figures for the MIC in data set [1] and in data set [3] were 16.7 µM and 16.7 µM (≈ 6.24 µg/mL), respectively. In addition, the inhibition at 72 h, 50 µM in data set [2] worked out at 36.1%.

In data set [3], `CC(=O)N1CCc2c(sc(NC(=O)c3ccc(Oc4ccccc4)cc3)c2C(N)=O)C1` gave an MIC of 57.3 µM (≈ 25 µg/mL).

Regarding `CC(=O)N1CCc2c(sc(NC(=O)c3cccc([N+](=O)[O-])c3)c2C(N)=O)C1`, in data set [3], the MIC amounted to 64.3 µM (≈ 25 µg/mL).

In data set [3], `CC(=O)N1CCc2c(sc(NC(=O)C3CCCC3)c2C(N)=O)C1` showed an MIC of 74.4 µM (≈ 25 µg/mL).

On to `COc1ccccc1C(=O)Nc1sc2c(c1C(N)=O)CCCCCC2`, for which the MIC is 6.96 µM in data set [1] and 13.9 µM (≈ 4.99 µg/mL) in data set [3]. For the same molecule, in data set [2], the inhibition at 72 h, 50 µM stood at 24.8%.

On to `CC[C@@H](CO)NCCN[C@@H](CC)CO` [ETHAMBUTOL], for which the MIC is 3.82 µM in data set [1] and 7.64 µM (≈ 1.56 µg/mL) in data set [3].

In turn, `COc1ccccc1C(=O)Nc1sc2c(c1C(N)=O)CCN(C)C2` yielded an MIC in data set [3] of 36.1 µM (≈ 12.5 µg/mL).

In data set [3], `CN1CCc2c(sc(NC(=O)c3cccc([N+](=O)[O-])c3)c2C(N)=O)C1` came in with an MIC of 34.6 µM (≈ 12.5 µg/mL).

As for `NNC(=O)c1ccncc1` [ISONIAZID], the MIC in data set [1] worked out at 0.72 µM; in data set [3] it was 0.72 µM (≈ 0.0987 µg/mL).

As for `NC(=O)c1c(NC(=O)C2CCCCC2)sc2c1CCCCCC2`, the figures for the MIC in data set [1] and in data set [3] were 3.11 µM and 9.33 µM (≈ 3.12 µg/mL), respectively. For the same molecule, in data set [2], the inhibition at 72 h, 50 µM stood at 16.6%.

In data set [3], `CN1CCc2c(sc(NC(=O)c3ccccc3)c2C(N)=O)C1` had an MIC of 37.9 µM (≈ 11.9 µg/mL).

Regarding `CN1CCc2c(sc(NC(=O)C3CCCCC3)c2C(N)=O)C1`, the figures for the MIC in data set [1] and in data set [3] were 2.58 µM and 7.76 µM (≈ 2.49 µg/mL), respectively. For the same molecule, the inhibition at 72 h, 50 µM in data set [2] amounted to 18.3%.

Take `CC(=O)N1CCc2c(sc(NC(=O)c3cccc4ccccc34)c2C(N)=O)C1`: in data set [3], the MIC came to 63.5 µM (≈ 25 µg/mL).

As for `O=C(O)c1cn(C2CC2)c2cc(N3CCNCC3)c(F)cc2c1=O` [CIPROFLOXACIN], the MIC came to 9.41 µM in data set [1] and 9.41 µM (≈ 3.12 µg/mL) in data set [3].

As for `CC(=O)N1CCc2c(sc(NC(=O)C3CC3)c2C(N)=O)C1`, in data set [3], the MIC came out at 81.2 µM (≈ 24.9 µg/mL).

`CC(=O)Nc1sc2c(c1C(N)=O)CCN(C)C2` displayed an MIC in data set [3] of 39.4 µM (≈ 9.99 µg/mL).

The molecule `COc1ccccc1C(=O)Nc1sc2c(c1C(N)=O)CCN(C(C)=O)C2` registered an MIC in data set [3] of 66.8 µM (≈ 25 µg/mL).

On to `CC(=O)Nc1sc2c(c1C(N)=O)CCCCCC2`, for which the MIC in data set [1] came out at 9.36 µM; in data set [3] it was 18.7 µM (≈ 4.99 µg/mL). Further, the inhibition at 72 h, 50 µM in data set [2] stood at 24.6%.

On to `CC(=O)N1CCc2c(sc(NC(=O)c3cccs3)c2C(N)=O)C1`, for which the MIC in data set [1] was determined as 4.57 µM; in data set [3], 9.15 µM (≈ 3.2 µg/mL). Besides, the selectivity ratio in data set [4] turned out to be 13.

With `CN1CCc2c(sc(NC(=O)c3cccc4ccccc34)c2C(N)=O)C1`, the MIC in data set [1] was determined as 8.53 µM; in data set [3], 17.1 µM (≈ 6.24 µg/mL). Also, the inhibition at 72 h, 50 µM in data set [2] was determined as 28.4%.

Take `NC(=O)c1c(NC(=O)C2CCCC2)sc2c1CCCCCC2`: the MIC worked out at 9.73 µM in data set [1] and 9.73 µM (≈ 3.12 µg/mL) in data set [3]. Besides, in data set [2], the inhibition at 72 h, 50 µM is 18.3%.

As for `CN1CCc2c(sc(NC(=O)c3ccc(Oc4ccccc4)cc3)c2C(N)=O)C1`, the MIC in data set [3] worked out at 30.6 µM (≈ 12.5 µg/mL).

In data set [3], `CC(=O)N1CCc2c(sc(NC(=O)c3ccc(C)cc3)c2C(N)=O)C1` gave an MIC of 69.8 µM (≈ 24.9 µg/mL).

On to `NC(=O)c1c(NC(=O)C2CC2)sc2c1CCCCCC2`, for which the MIC in data set [1] was determined as 8.53 µM; in data set [3] it was 17.1 µM (≈ 4.99 µg/mL). In data set [2], the inhibition at 72 h, 50 µM was found to be 16.9%.

`CC(=O)N1CCc2c(sc(NC(=O)C3CCCCC3)c2C(N)=O)C1` gave an MIC in data set [3] of 71.4 µM (≈ 25 µg/mL).

On to `NC(=O)c1c(NC(=O)c2cccc3ccccc23)sc2c1CCCCCC2`, for which the MIC in data set [1] is 3.29 µM; in data set [3], 13.2 µM (≈ 4.99 µg/mL). Moreover, the inhibition at 72 h, 50 µM in data set [2] was determined as 28.3%.

For the molecule `NC(=O)c1c(NC(=O)c2ccccc2)sc2c1CCCCCC2`, the MIC was 5.06 µM in data set [1] and 15.2 µM (≈ 4.99 µg/mL) in data set [3]. Moreover, the inhibition at 72 h, 50 µM in data set [2] worked out at 26.6%.
